Data set [1] is described as follows: Dissociation constant of the compound. The class given is physicochemical.
Data set [2] in a line: Distribution coefficient measured in Octanol/buffer (0.15 M KCl). It is filed as physicochemical. Put shortly:
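Dual-phase titration at 25 °C: 1–2 mg sample plus 1.0 mL n-octanol in 10–15 mL water with 0.15 M KCl. Acidified to pH 2 (0.5 M HCl), then titrated with 0.5 M KOH to pH 11 under nitrogen. log P came from the pKa–pKa' shift via nonlinear regression of difference curves; log D refers to pH 7.4.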

The species entered for data set [3] is Homo sapiens. Kind of data set: Mono layer permeability of human intestinal Caco-2 cells. It is filed as ADME, cell-based. The essentials: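 Caco-2 cells at passage 93–105, seeded on polycarbonate filter inserts (0.45 μm pores) and grown 22–32 days. Drug at 1–2 mM final in HBSS with 25 mM Hepes, pH 7.4, added donor side; 37 °C, low and high stirring. Receiver sampled every 4–40 min for HPLC, under sink conditions. Pc derived from Papp across stirring rates, free of the aqueous boundary layer.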

As to `CCC(=O)Nc1ccc(OCC(O)CNC(C)C)cc1` (configuration not stated), in data set [1], the pKa (usually the negative logarithm of the acid dissociation constant) turned out to be 9.5. Further, the logD (as a rule, lipophilicity at a set pH, counting ionised and neutral species) in data set [2] was -1.08. The compound further registered a Pc in data set [3] of 6.03 ×10⁻⁶ cm/s.

With `O=C(NCCNCC(O)COc1ccc(CCOCCOCC2CC2)cc1)N1CCC(O)CC1` (configuration not stated), in data set [1], the pKa came to 8.5. The compound also gave a logD in data set [2] of -0.1. This compound also gave a Pc in data set [3] of 0.104 ×10⁻⁶ cm/s.

Compound `CC(C)NCC(O)COc1ccc(NC=O)cc1` (configuration not stated) had a pKa in data set [1] of 9.5. For the same compound, the log distribution coefficient (logD) in data set [2] was -1.56. Moreover, the Pc in data set [3] was determined as 3.75 ×10⁻⁶ cm/s.

The compound `C=CCc1ccccc1OCC(O)CNC(C)C` (configuration not stated) [ALPRENOLOL] came in with a log distribution coefficient (logD) in data set [2] of 0.85. In data set [3], this compound had a Pc of 242 ×10⁻⁶ cm/s.

In data set [2], `COCCc1ccc(OCC(O)CNC(C)C)cc1` (configuration not stated) [METOPROLOL] came in with a log distribution coefficient (logD) of -0.42. For the same compound, in data set [3], the Pc is 91.9 ×10⁻⁶ cm/s.

As to `C=CCOc1ccccc1OCC(O)CNC(C)C` (configuration not stated) [OXPRENOLOL], in data set [1], the pKa worked out at 9.5. The compound also gave a logD in data set [2] of 0.08. In data set [3], this compound displayed a Pc of 119.6 ×10⁻⁶ cm/s.

`CC(C)NCC(O)COc1cccc2[nH]ccc12` (configuration not stated) [PINDOLOL] came in with a pKa in data set [1] of 9.7. Besides, the log distribution coefficient (logD) in data set [2] is -0.55. Moreover, in data set [3], the Pc was found to be 54.7 ×10⁻⁶ cm/s.

In turn, `CC(=O)Nc1ccc(OCC(O)CNC(C)C)cc1` (configuration not stated) [PRACTOLOL] showed a pKa in data set [1] of 9.5. Besides, in data set [2], the logD is -1.31. Besides, the Pc in data set [3] amounted to 3.46 ×10⁻⁶ cm/s.
